# Data reported in the M2OR odorant receptor database.
# Biological target: T1, OR5M3 (Homo sapiens) (UniProt Q8NGP4)
# T1 sequence (whole entry): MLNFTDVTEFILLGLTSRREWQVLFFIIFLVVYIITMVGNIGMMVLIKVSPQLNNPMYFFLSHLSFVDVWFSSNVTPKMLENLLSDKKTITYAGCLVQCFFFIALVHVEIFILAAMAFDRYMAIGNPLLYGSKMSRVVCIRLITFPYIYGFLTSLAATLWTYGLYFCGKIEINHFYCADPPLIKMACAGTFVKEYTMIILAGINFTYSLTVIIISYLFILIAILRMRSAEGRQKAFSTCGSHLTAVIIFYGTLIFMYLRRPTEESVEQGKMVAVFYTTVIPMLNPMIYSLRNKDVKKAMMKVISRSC
# Conditions: stereoisomer not certain
# Outline: (§1)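 Values were gathered from published papers (main text and supplementary material), with extra details requested from the original authors when needed, and checked for typos and inconsistencies. Each receptor–molecule pair is called responsive (active) if the original authors judged the measured signal statistically different from baseline, and non-responsive (inactive) otherwise. Assay methods varied by source, often transient mammalian cell-line luciferase assays. Recorded details include cell line, G-protein, co-transfected protein and tags.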
row,Structure (SMILES),odorant receptor agonist call
1,CCC(=O)C(C)S (centres undefined),inactive
2,CCCCCCCC1CCC(=O)O1 (centres undefined),inactive
3,CC(=O)O,inactive
4,CC1(C)OC=CC1=O,inactive
5,CCC=CCCC=O,inactive
6,CCCCCCO,inactive
7,CC(C)CCCCCCCCCCC=O,inactive
8,CCCCC(=O)OCC,inactive
9,CCCc1ccc(O)c(OC)c1,inactive
10,CC=Cc1ccc(OC)cc1,inactive
11,C=C1CCC2(C(C)C)CC12 (centres undefined),inactive
12,CC(C)=CCCC(C)=CCO,inactive
13,CCC(C)CO (centres undefined),inactive
14,CC1=CCC(C(C)(C)S)CC1 (centres undefined),inactive
15,C=Cc1ccc(O)c(OC)c1,inactive
16,CCOC(=O)CCSC,inactive
17,CC=CC(=O)C1=C(C)CCCC1(C)C,inactive
18,CC(=O)C1=NCCS1,inactive
19,COC(=O)C(C)C,inactive
20,CCC(C)CCC(=O)[O-] (centres undefined),inactive

row,Structure (SMILES),odorant receptor agonist call
1,CCOC(C)OCC,inactive
2,CCCCCCC=CC=O,inactive
3,CCCCCCCCCO,inactive
4,CCCSSCCC,inactive
5,OCC=Cc1ccccc1,inactive
6,C=CC(=O)CC=CCC,inactive
7,C=CC(=C)CCC=C(C)C,inactive
8,Cc1occc1S,inactive
9,CSSSC,inactive
10,CC(=O)OCCc1ccccc1,inactive
11,CC(C)=CC1CC(C)CCO1 (centres undefined),inactive
12,CCCCCCCCCC(=O)[O-].[H+],inactive
13,CCOC(=O)C=Cc1ccccc1,inactive
14,CCOC(=O)CC(C)C,inactive
15,C=C(C)c1ccc(C)cc1,inactive
16,CCC(S)C(C)=O (centres undefined),inactive
17,CCCCCCCCC=CC=O,inactive
18,CCCCC(=O)O,inactive
19,COc1ccc2ccc(=O)oc2c1,inactive

# Biological target: T2, OR5P3 (Homo sapiens) (UniProt Q8WZ94)
# T2 sequence (whole entry): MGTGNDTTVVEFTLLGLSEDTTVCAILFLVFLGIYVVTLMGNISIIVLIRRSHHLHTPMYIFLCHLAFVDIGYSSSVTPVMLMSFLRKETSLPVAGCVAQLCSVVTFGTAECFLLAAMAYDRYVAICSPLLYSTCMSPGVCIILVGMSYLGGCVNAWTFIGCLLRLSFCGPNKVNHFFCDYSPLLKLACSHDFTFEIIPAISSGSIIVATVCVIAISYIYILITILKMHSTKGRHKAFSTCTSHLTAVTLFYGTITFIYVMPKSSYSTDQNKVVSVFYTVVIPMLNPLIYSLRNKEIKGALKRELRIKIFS
# Conditions: stereoisomer not certain
# Outline: as §1
row,Structure (SMILES),odorant receptor agonist call
1,CCCCCCO,active
2,CC(C)=CCCC(C)=CCO,inactive
3,CCCCCCCCCO,inactive
4,CCCCCCCCCC(=O)[O-].[H+],inactive
5,CCCCC(=O)O,inactive
